Laboratory results reported in ChEMBL document CHEMBL3351385, “Synthesis and preliminary mechanistic evaluation of 5-(p-tolyl)-1-(quinolin-2-yl)pyrazole-3-carboxylic acid amides with potent antiproliferative activity on human cancer cell lines” (Eur J Med Chem, 2014).
Calls of active or inactive are those of the source. The rule behind the calls is not given here.

Tests used:
[1] = target: Mitogen-activated protein kinase 9 (Homo sapiens) (UniProt P45984); experiment: Inhibition of JNK2 (unknown origin) assessed as remaining enzyme activity at 10 uM by radioactive [33P]-ATP filter binding assay
[2] = target: Homeodomain-interacting protein kinase 1 (Homo sapiens) (UniProt Q86Z02); experiment: Inhibition of HIPK1 (unknown origin) assessed as remaining enzyme activity at 10 uM by radioactive [33P]-ATP filter binding assay
[3] = test system: Huh-7; experiment: Induction of autophagy in human HuH7 cells assessed as increase in LC3-2 formation at cytotoxic IC50 level after 72 hrs by Western blotting method; assay type: functional, cell-based
[4] = target: Ribosomal protein S6 kinase alpha-1 (Homo sapiens) (UniProt Q15418); experiment: Inhibition of RSK1 (unknown origin) assessed as remaining enzyme activity at 10 uM by radioactive [33P]-ATP filter binding assay
[5] = target: Tyrosine-protein kinase SYK (Homo sapiens) (UniProt P43405); experiment: Inhibition of SYK (unknown origin) assessed as remaining enzyme activity at 10 uM by radioactive [33P]-ATP filter binding assay
[6] = target: Insulin receptor-related protein (Homo sapiens) (UniProt P14616); experiment: Inhibition of IRR (unknown origin) assessed as remaining enzyme activity at 10 uM by radioactive [33P]-ATP filter binding assay
[7] = Induction of cell cycle arrest in human Mahlavu cells assessed as accumulation at S phase at cytotoxic IC50 level after 48 hrs by propidium iodide staining based FACS method; assay type: functional
[8] = target: Misshapen-like kinase 1 (Homo sapiens) (UniProt Q8N4C8); experiment: Inhibition of MINK1 (unknown origin) assessed as remaining enzyme activity at 10 uM by radioactive [33P]-ATP filter binding assay
[9] = target: High affinity nerve growth factor receptor (Homo sapiens) (UniProt P04629); experiment: Inhibition of TrkA (unknown origin) assessed as remaining enzyme activity at 10 uM by radioactive [33P]-ATP filter binding assay
[10] = Induction of cell cycle arrest in human Mahlavu cells assessed as accumulation at G2/M phase at cytotoxic IC50 level after 48 hrs by propidium iodide staining based FACS method; assay type: functional
[11] = target: MAP/microtubule affinity-regulating kinase 4 (Homo sapiens) (UniProt Q96L34); experiment: Inhibition of MARK4 (unknown origin) assessed as remaining enzyme activity at 10 uM by radioactive [33P]-ATP filter binding assay
[12] = target: Mitogen-activated protein kinase 14 (Homo sapiens) (UniProt Q16539); experiment: Inhibition of p38alpha (unknown origin) assessed as remaining enzyme activity at 10 uM by radioactive [33P]-ATP filter binding assay
[13] = target: Casein kinase I isoform delta (Homo sapiens) (UniProt P48730); experiment: Inhibition of CK1delta (unknown origin) assessed as remaining enzyme activity at 10 uM by radioactive [33P]-ATP filter binding assay
Summary of the method: (§1)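 A single 10 µM concentration was tested across a 140-kinase panel. Activity was measured by a radioactive 33P-ATP filter-binding assay run at the International Center for Kinase Profiling, University of Dundee.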

[14] = Induction of cell cycle arrest in human HuH7 cells assessed as accumulation at G0/G1 phase at cytotoxic IC50 level after 48 hrs by propidium iodide staining based FACS method; assay type: functional, Huh-7
Summary of the method: (§2)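 Huh7 cells were seeded at 150,000–300,000 per 100-mm dish and left 24 h. […] Cells were stained with a propidium iodide-containing cell cycle reagent, and subG1, G0/G1, S and G2/M fractions were scored by flow cytometry.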

[15] = target: Serine/threonine-protein kinase SIK2 (Homo sapiens) (UniProt Q9H0K1); experiment: Inhibition of SIK2 (unknown origin) assessed as remaining enzyme activity at 10 uM by radioactive [33P]-ATP filter binding assay
[16] = target: Mitogen-activated protein kinase 1 (Homo sapiens) (UniProt P28482); experiment: Inhibition of ERK2 (unknown origin) assessed as remaining enzyme activity at 10 uM by radioactive [33P]-ATP filter binding assay; summary of the method: as §1
[17] = target: Dual specificity mitogen-activated protein kinase kinase 1 (Homo sapiens) (UniProt Q02750); experiment: Inhibition of MKK1 (unknown origin) assessed as remaining enzyme activity at 10 uM by radioactive [33P]-ATP filter binding assay
[18] = target: MAP kinase-interacting serine/threonine-protein kinase 2 (Homo sapiens) (UniProt Q9HBH9); experiment: Inhibition of MNK2 (unknown origin) assessed as remaining enzyme activity at 10 uM by radioactive [33P]-ATP filter binding assay
[19] = target: Interleukin-1 receptor-associated kinase 1 (Homo sapiens) (UniProt P51617); experiment: Inhibition of IRAK1 (unknown origin) assessed as remaining enzyme activity at 10 uM by radioactive [33P]-ATP filter binding assay
[20] = target: Receptor tyrosine-protein kinase erbB-4 (Homo sapiens) (UniProt Q15303); experiment: Inhibition of HER4 (unknown origin) assessed as remaining enzyme activity at 10 uM by radioactive [33P]-ATP filter binding assay
[21] = target: Protein-tyrosine kinase 6 (Homo sapiens) (UniProt Q13882); experiment: Inhibition of BRK (unknown origin) assessed as remaining enzyme activity at 10 uM by radioactive [33P]-ATP filter binding assay; summary of the method: as §1
[22] = Cytotoxicity against human HuH7 cells after 72 hrs by SRB assay; assay type: functional, cell-based; details: Huh-7, 72 h
Summary of the method: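 Cells kept in DMEM with 10% FCS and penicillin/streptomycin at 37°C, 5% CO2. 2000–3000 cells/well were seeded, and medium was refreshed the next day. DMSO solutions were added over 2.5–40 µM with matched DMSO-only controls for 72 h. Cells were then TCA-fixed, stained with 0.4% SRB in 1% acetic acid, solubilized in 10 mM Tris pH 8 and read at 515 nm. Data were normalized to DMSO wells and expressed as mean ±SD.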

[23] = target: Dual specificity tyrosine-phosphorylation-regulated kinase 3 (Homo sapiens) (UniProt O43781); experiment: Inhibition of DYRK3 (unknown origin) assessed as remaining enzyme activity at 10 uM by radioactive [33P]-ATP filter binding assay; summary of the method: as §1
[24] = target: Ephrin type-A receptor 4 (Homo sapiens) (UniProt P54764); experiment: Inhibition of EPHA4 (unknown origin) assessed as remaining enzyme activity at 10 uM by radioactive [33P]-ATP filter binding assay; summary of the method: as §1
[25] = target: Calcium/calmodulin-dependent protein kinase type 1 (Homo sapiens) (UniProt Q14012); experiment: Inhibition of CAMK1 (unknown origin) assessed as remaining enzyme activity at 10 uM by radioactive [33P]-ATP filter binding assay; summary of the method: as §1
[26] = target: Ephrin type-B receptor 3 (Homo sapiens) (UniProt P54753); experiment: Inhibition of EPHB3 (unknown origin) assessed as remaining enzyme activity at 10 uM by radioactive [33P]-ATP filter binding assay; summary of the method: as §1
[27] = target: Serine/threonine-protein kinase MARK2 (Homo sapiens) (UniProt Q7KZI7); experiment: Inhibition of MARK2 (unknown origin) assessed as remaining enzyme activity at 10 uM by radioactive [33P]-ATP filter binding assay
[28] = Induction of cell cycle arrest in human HuH7 cells assessed as accumulation at S phase at cytotoxic IC50 level after 48 hrs by propidium iodide staining based FACS method; assay type: functional, Huh-7; summary of the method: as §2

Sequence of Dual specificity tyrosine-phosphorylation-regulated kinase 3 (Homo sapiens) (O43781 whole entry): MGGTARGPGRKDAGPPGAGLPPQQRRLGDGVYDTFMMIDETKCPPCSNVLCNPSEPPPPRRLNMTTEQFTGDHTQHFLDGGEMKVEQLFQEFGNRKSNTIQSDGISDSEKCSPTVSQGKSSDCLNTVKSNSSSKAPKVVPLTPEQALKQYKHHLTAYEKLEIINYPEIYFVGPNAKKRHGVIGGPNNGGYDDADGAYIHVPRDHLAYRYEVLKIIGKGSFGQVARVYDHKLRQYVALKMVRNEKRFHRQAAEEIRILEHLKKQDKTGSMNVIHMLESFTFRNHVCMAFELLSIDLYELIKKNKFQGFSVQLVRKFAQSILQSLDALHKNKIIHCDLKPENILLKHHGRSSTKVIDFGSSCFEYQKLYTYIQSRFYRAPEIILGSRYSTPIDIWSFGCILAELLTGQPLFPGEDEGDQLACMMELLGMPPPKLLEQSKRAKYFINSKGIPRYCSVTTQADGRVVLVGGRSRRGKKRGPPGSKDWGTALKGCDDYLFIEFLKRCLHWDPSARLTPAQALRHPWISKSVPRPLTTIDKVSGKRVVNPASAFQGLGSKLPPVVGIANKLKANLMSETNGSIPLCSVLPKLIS
Sequence of Casein kinase I isoform delta (Homo sapiens) (P48730 whole entry, looked up, canonical isoform): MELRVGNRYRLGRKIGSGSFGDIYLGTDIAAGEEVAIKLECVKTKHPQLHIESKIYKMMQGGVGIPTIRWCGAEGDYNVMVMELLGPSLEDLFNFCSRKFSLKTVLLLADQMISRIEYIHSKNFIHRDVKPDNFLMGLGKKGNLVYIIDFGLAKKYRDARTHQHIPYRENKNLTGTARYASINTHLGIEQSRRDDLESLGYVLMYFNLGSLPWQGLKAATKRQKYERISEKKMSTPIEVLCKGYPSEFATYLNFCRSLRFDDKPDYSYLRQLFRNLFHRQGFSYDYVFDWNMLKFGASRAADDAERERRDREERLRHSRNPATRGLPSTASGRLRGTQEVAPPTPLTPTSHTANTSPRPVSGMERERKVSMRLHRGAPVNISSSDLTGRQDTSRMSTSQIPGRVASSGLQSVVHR
Sequence of Dual specificity mitogen-activated protein kinase kinase 1 (Homo sapiens) (Q02750 whole entry): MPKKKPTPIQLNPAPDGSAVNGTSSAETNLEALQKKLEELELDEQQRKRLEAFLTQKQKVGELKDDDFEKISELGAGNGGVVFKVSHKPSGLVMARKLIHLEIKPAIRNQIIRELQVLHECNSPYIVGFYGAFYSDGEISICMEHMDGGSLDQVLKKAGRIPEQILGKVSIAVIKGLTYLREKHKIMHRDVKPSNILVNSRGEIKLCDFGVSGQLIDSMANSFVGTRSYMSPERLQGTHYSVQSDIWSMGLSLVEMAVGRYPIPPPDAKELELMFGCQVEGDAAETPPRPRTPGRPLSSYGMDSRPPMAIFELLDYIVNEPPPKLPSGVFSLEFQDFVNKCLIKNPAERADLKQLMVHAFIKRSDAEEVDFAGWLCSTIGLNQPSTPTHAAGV
Sequence of Mitogen-activated protein kinase 14 (Homo sapiens) (Q16539 whole entry, canonical isoform): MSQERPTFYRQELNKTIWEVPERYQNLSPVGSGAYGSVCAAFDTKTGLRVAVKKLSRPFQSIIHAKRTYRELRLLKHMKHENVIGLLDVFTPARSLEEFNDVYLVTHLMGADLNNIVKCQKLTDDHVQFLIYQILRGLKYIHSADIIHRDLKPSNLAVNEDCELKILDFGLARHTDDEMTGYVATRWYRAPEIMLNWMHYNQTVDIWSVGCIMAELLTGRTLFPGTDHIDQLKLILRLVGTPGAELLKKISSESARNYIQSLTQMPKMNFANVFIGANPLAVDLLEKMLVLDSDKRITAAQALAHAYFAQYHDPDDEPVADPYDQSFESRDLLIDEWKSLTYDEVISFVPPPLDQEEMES
Sequence of Homeodomain-interacting protein kinase 1 (Homo sapiens) (Q86Z02 whole entry, looked up): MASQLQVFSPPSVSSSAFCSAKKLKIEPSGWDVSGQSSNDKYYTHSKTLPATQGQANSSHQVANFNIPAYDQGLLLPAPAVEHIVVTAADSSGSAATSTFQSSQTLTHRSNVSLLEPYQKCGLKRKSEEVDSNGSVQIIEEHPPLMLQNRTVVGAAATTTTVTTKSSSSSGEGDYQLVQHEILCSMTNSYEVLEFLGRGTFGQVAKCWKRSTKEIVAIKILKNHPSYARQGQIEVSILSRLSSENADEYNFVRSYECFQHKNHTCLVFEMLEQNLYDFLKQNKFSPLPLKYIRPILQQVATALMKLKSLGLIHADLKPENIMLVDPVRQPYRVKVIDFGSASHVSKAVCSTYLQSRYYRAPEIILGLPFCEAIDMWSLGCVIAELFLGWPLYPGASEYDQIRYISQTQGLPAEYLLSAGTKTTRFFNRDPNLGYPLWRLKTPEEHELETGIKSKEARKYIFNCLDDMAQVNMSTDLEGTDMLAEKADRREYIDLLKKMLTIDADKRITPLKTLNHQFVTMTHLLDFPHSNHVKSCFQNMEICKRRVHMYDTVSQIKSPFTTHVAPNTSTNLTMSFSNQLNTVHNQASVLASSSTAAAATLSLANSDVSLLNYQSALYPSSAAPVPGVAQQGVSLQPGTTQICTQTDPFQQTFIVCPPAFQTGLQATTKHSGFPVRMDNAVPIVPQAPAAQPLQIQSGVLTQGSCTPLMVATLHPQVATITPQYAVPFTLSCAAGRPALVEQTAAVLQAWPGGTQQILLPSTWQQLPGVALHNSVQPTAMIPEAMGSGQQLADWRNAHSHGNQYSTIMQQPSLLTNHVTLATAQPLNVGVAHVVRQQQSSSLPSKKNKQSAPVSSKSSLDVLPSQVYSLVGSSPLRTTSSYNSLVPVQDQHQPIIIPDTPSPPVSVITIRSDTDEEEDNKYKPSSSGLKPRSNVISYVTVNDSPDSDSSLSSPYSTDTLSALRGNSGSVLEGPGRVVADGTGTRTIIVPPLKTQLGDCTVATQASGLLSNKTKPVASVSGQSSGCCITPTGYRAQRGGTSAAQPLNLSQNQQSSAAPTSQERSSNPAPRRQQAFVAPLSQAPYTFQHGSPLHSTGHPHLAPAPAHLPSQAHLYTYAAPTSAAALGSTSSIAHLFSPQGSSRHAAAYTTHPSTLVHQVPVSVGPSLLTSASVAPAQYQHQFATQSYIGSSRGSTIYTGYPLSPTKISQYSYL
Sequence of High affinity nerve growth factor receptor (Homo sapiens) (P04629 33-796 limits assumed): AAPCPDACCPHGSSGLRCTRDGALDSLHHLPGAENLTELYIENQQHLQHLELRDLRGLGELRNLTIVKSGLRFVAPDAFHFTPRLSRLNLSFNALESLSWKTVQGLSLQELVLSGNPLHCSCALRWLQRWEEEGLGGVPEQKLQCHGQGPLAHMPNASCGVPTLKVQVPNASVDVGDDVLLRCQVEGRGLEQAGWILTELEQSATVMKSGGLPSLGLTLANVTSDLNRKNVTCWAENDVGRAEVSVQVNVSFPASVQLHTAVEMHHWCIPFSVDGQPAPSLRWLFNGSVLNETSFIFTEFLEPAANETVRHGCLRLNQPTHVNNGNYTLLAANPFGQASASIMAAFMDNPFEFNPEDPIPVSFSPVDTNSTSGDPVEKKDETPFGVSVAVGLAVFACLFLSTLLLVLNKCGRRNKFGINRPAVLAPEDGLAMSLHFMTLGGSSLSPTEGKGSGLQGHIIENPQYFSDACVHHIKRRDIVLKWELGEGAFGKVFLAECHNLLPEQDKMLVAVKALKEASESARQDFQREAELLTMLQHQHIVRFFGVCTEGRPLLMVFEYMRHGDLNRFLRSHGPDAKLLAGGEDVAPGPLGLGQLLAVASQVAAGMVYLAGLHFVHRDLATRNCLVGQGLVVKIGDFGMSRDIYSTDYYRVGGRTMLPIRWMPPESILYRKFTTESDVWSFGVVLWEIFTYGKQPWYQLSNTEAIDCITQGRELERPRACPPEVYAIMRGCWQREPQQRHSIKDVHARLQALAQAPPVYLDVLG
Sequence of MAP kinase-interacting serine/threonine-protein kinase 2 (Homo sapiens) (Q9HBH9 whole entry, looked up): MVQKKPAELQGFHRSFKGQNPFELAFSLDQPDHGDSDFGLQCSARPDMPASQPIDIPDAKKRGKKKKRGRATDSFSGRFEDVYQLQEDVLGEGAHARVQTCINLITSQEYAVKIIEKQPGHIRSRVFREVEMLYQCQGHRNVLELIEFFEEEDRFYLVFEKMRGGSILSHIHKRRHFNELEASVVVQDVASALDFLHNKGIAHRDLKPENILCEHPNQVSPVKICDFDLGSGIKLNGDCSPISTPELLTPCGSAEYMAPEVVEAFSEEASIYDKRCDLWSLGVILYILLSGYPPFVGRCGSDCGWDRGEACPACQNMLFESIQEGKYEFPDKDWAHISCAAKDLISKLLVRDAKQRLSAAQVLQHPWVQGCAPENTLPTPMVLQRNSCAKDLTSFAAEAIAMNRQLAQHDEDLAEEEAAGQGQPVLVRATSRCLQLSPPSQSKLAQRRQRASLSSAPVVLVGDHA
Sequence of Calcium/calmodulin-dependent protein kinase type 1 (Homo sapiens) (Q14012 whole entry, looked up): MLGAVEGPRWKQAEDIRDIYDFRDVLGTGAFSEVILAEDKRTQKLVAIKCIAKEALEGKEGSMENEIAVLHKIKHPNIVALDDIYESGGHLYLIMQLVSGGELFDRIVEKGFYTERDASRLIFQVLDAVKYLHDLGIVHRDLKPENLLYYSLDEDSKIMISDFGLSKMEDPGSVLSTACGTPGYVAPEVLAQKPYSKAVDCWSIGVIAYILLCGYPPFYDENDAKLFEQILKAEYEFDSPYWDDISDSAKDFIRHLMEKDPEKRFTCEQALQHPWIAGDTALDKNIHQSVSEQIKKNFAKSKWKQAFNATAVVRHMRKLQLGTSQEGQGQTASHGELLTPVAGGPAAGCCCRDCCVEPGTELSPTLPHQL
Sequence of Mitogen-activated protein kinase 9 (Homo sapiens) (P45984 whole entry, looked up): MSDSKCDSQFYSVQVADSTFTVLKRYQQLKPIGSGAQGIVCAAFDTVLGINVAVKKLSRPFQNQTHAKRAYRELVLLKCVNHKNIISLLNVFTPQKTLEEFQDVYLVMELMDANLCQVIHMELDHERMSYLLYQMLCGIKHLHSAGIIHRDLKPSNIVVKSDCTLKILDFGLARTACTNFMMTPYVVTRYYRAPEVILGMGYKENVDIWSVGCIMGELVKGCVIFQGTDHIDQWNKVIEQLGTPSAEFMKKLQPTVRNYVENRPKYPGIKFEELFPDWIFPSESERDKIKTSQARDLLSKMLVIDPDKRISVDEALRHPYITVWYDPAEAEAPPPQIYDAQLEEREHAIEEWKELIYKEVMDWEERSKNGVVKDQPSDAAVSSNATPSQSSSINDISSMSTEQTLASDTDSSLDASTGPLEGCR

Question: With `Cc1ccc(-c2cc(C(=O)Nc3ccnc(Cl)c3)nn2-c2ccc3ccccc3n2)cc1` as the molecule, how does the Activity [1] read?
Answer: 100%

Question: And the Activity [2]?
Answer: 98%

Question: And the Activity [3]?
Answer: inactive

Question: What about the Activity [4] of the same molecule?
Answer: 108%

Question: And the Activity [5]?
Answer: 97%

Question: And the Activity [6]?
Answer: 100%

Question: What about the Activity [7] of the same molecule?
Answer: 11.1%

Question: What about the Activity [8] of the same molecule?
Answer: 114%

Question: What about the Activity [9] of the same molecule?
Answer: 96%

Question: And the Activity [10]?
Answer: 19.9%

Question: And the Activity [11]?
Answer: 76%

Question: And the Activity [12]?
Answer: 95%

Question: What about the Activity [13] of the same molecule?
Answer: 96%

Question: What about the Activity [14] of the same molecule?
Answer: 40.1%

Question: And the Activity [15]?
Answer: 106%

Question: What about the Activity [16] of the same molecule?
Answer: 115%

Question: What about the Activity [17] of the same molecule?
Answer: 95%

Question: And the Activity [18]?
Answer: 109%

Question: And the Activity [19]?
Answer: 109%

Question: What about the Activity [20] of the same molecule?
Answer: 128%

Question: What about the Activity [21] of the same molecule?
Answer: 109%

Question: What about the IC50 [22] of the same molecule?
Answer: 1600 nM

Question: And the Activity [23]?
Answer: 86%

Question: What about the Activity [24] of the same molecule?
Answer: 125%

Question: What about the Activity [25] of the same molecule?
Answer: 113%

Question: And the Activity [26]?
Answer: 109%

Question: And the Activity [27]?
Answer: 101%

Question: And the Activity [28]?
Answer: 10.3%
